The species named for assay [1] is Bos taurus. Nature of the assay: Induction of bovine brain tubulin polymerization at 10 uM by turbidimetry at 15 degC in presence of 4-morpholine-ethanesulfonate. In a few lines: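 Purified bovine brain tubulin at 10 μM (1.0 mg/ml) in 0.1 M 4-morpholine-ethanesulfonate (pH 6.9) with 0.5 mM MgCl2, 100 μM GTP, 4% (v/v) DMSO, and agent at 10 μM. Baseline was read at 0°, the controller was then set to 15°, and later temperature steps followed. Polymerization was followed by turbidity at 350 or 420 nm.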

For assay [2], the species on record is Bos taurus. Nature of the assay: Induction of bovine brain tubulin polymerization at 10 uM by turbidimetry at 37 degC in presence of 4-morpholine-ethanesulfonate. Summed up:
(§1)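 Low ionic strength turbidimetry at 350 or 420 nm: 10 μM purified bovine brain tubulin in 0.1 M 4-morpholine-ethanesulfonate (pH 6.9), 0.5 mM MgCl2, 100 μM GTP, 4% DMSO. Baseline at 0°, then temperature stepped to 15° and 37°.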

For assay [3], the species on record is Bos taurus. Nature of the assay: Induction of bovine brain tubulin depolymerization at 10 uM by turbidimetry in presence of glutamate. In a few lines: (§2)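 Turbidimetry at 350 or 420 nm of 10 μM purified bovine brain tubulin in 1.0 M monosodium glutamate (pH 6.6), 50 μM GTP, 4% DMSO. Baseline at 0°, then stepped temperatures: 15°, 37°, then down to 10° and 0° to follow depolymerization.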

Assay [4] can be described thus: Inhibition of bovine brain tubulin depolymerization after 20 mins by turbidimetry. Set-up: species or system Bos taurus. In a few lines: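 Purified bovine brain tubulin 10 μM (1.0 mg/ml) in 1.0 M monosodium glutamate (pH 6.6), 50 μM GTP, 4% DMSO, with varying analogue concentrations. Temperature jump 0 to 37°, held about 20 min, then reverse jump to 0°. Maximum depolymerization rate read as fall in A350 or A420. IC50 interpolated; at least three independent determinations.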

For assay [5], the species on record is Bos taurus. Nature of the assay: Induction of bovine brain tubulin polymerization at 10 uM at 0 degC by turbidimetry at lower temperature in presence of glutamate. The settings on record: in the assay text read “at 15 degC” for “at 0 degC”. In a few lines: as §2
Assay [6] is filed under the species Bos taurus. Nature of the assay: Induction of bovine brain tubulin polymerization at 40 uM by turbidimetry in presence of 4-morpholine-ethanesulfonate. In a few lines:
as §1

The values below come from ChEMBL document CHEMBL1148187, “Modified taxols, 9. Synthesis and biological evaluation of 7-substituted photoaffinity analogues of taxol” (J Nat Prod, 1993).

Calls of active or inactive are those of the source. No cut-off for these calls is given here.

As for `CC(=O)O[C@H]1C(=O)[C@@]2(C)[C@H]([C@H](OC(=O)c3ccccc3)[C@]3(O)C[C@H](OC(=O)[C@H](O)[C@@H](NC(=O)c4ccccc4)c4ccccc4)C(C)=C1C3(C)C)[C@]1(OC(C)=O)CO[C@@H]1C[C@@H]2O` [PACLITAXEL], in assay [1], the outcome was inactive. Also, the outcome in assay [2] and in assay [5] was Active. Besides, the Activity in assay [3] was below 50%. In addition, in assay [4], the IC50 amounted to 0.42 µM.

Consider `CC(=O)O[C@H]1C(=O)[C@]2(C)[C@@H](OC(=O)c3ccccc3)C[C@H]3OC[C@@]3(OC(C)=O)[C@H]2[C@H](OC(=O)c2ccccc2)[C@]2(O)C[C@H](OC(=O)[C@H](O)[C@@H](NC(=O)c3ccccc3)c3ccccc3)C(C)=C1C2(C)C` [PACLITAXEL C7 BENZOIC ACID ESTER], for which the outcome in assay [6] was inactive. For the same molecule, in assay [4], the IC50 was found to be 0.65 µM.
